# Screening results as filed in PubChem BioAssay.
# Rows were chosen to be rich in hits. Some 1.3% of all compounds tested hit in one or more screens of this group.
# CASP6 VEID inh – human caspase-6 inhibitors, primary screen, biochemical, VEID-R110 fluorescence, single point, set 2; AID 686996, 2013; inhibition, % at 12.5 µM; purified caspase-6, Z-VEID-R110 cleavage fluorescence; 350,000 tested, 0.53% active;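 active = mean inhibition across replicates at least about 35%, with every replicate also reaching that limit, limit read from the data; inconclusive = only one of the two criteria met; inactive = neither criterion met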;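 note: 0% = median of neutral control wells and 100% = no fluorescence left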
# MLL AF4-AF9 inh – inhibitors of AF4 peptide binding to AF9, primary screen, biochemical, AlphaScreen, biotin-AF4 peptide, FLAG-AF9, single point. inhibition, % at 10 µM. 350,000 tested, 0.47% active. AID 651704, 2012;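 active = every replicate reaching a set inhibition limit, whatever the replicate mean, cut at about 25% in these data; inconclusive = mean inhibition reaches that limit but some replicates miss it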;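 note: 0% = plate neutral control median and 100% = total signal loss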
# RAD54 inh – inhibitors of human RAD54 branch migration, primary screen, biochemical, fluorescence, single point; inhibition, % at 10.4 µM; DNA repair and recombination protein RAD54-like (Homo sapiens), Q92698; 360,000 tested, 0.14% active; RAD54 Holliday junction branch migration, FAM/BHQ fluorescence; AID 602329, 2012;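 active = mean normalized replicate activity at least 40 and at least half of replicates scoring 40 or more; inconclusive = only one of the two criteria met; inactive = mean below 40 and under half of replicates reaching 40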;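 note: 0% = median of neutral control wells and 100% = median of positive control wells; inhibitors cause a drop in the FAM fluorescence signal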
# Target sequence (Q92698 whole entry, looked up): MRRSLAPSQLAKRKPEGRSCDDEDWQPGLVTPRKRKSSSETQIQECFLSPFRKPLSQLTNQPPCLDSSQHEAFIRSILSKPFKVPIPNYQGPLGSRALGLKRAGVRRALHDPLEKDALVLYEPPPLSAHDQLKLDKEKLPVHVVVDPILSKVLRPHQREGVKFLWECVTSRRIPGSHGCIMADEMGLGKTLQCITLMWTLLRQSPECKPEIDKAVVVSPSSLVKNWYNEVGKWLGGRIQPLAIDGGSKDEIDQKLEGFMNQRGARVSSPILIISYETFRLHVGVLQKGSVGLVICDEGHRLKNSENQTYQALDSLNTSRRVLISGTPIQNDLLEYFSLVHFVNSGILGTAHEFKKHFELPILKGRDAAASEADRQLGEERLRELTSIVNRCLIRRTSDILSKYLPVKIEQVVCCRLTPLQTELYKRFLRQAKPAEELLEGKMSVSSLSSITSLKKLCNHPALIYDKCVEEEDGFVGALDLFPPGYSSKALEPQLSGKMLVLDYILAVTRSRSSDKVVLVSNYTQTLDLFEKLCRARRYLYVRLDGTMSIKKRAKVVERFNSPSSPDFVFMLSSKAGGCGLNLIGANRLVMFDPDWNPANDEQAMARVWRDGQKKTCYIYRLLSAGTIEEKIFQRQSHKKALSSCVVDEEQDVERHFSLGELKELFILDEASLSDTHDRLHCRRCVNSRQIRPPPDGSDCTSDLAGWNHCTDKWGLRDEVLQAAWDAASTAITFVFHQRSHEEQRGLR
# RAD52 anneal inh – RAD52 DNA annealing inhibitors, primary screen, biochemical, FRET, single point, set 2; AID 651710, 2012; 360,000 tested, 0.46% active; DNA repair protein RAD52 homolog (Homo sapiens), P43351; recombinant RAD52 DNA annealing, FRET fluorescence; inhibition, % at 18.7 µM;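 active = every replicate showing at least 50% inhibition; inconclusive = mean inhibition at least 50% but not in every replicate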
# S100A4 inh HTS – inhibitors of S100A4-myosin IIA peptide binding, primary screen, biochemical, fluorescence polarization, TAMRA-MyoIIA peptide; inhibition, % at 10.7 µM; AID 652163, 2013; Protein S100-A4 (Homo sapiens), P26447; 360,000 tested, 0.14% active;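 active = mean inhibition of at least 70% across replicates, with every replicate also reaching that level; inconclusive = mean inhibition reaches 70% but some replicates fall short; inactive = mean inhibition below 70%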
#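 Material: S100A4 monomer protein / Buffer or medium: 50 mM HEPES pH 7.2, 10 mM CaCl2, 100 mM KCl / Times: 5 min incubation before reading / Benchmarks: neutral control DMSO, positive control TFP / Reagent: labelled myosin peptide probe, 5 nM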
# Xi reactivation – activators of inactive X chromosome reactivation, primary screen, imaging, XiGFP fibroblasts, GFP high-content imaging, set 2; XiGFP mouse fibroblasts, % GFP-positive cells imaging, 3 d; cells co-treated with 5-aza-dC sensitizer; scaled so ellipticine positive control = 100%; activation, % at 7.58 µM; 360,000 tested, 0.055% active; AID 743238, 2013;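 active = mean normalized replicate activation at least 10% and every replicate at or above 10%; inconclusive = only one of the two criteria met; inactive = mean below 10% and not all replicates reach 10%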;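 note: 0% = median of on-plate neutral control wells and 100% = ellipticine 6 µM median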
#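 Assay system – SV40-immortalized XiGFP fibroblast cells, line 68-5-11 · Buffer or medium – DMEM supplemented with 5-aza-dC as sensitizing agent · Dosing – one concentration, pinned · Benchmarks – positive control ellipticine, 6 µM final · Times – 3 days compound exposure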
# The depositor's hits bear a star; ? = inconclusive; nt = not tested or not shown; ! = not active in a repeat.
SMILES,CASP6 VEID inh,MLL AF4-AF9 inh,RAD54 inh,RAD52 anneal inh,S100A4 inh HTS,Xi reactivation
CC(=O)c1cccc(N(CC(=O)NC2CCCCC2)C(=O)c2csnn2)c1,-3,34*,1,-12,-2,0
O=C(CCN1CCCCC1)N[C@@H]1CC[C@H](CC(=O)N2CCC(Cc3ccccc3)CC2)O[C@H]1CO,-1,3,-1,0,3,0
CCC(=O)Nc1ccc2c(c1)C(=O)N(C)C[C@@H](OC)[C@@H](C)CN(C(=O)CC)[C@@H](C)CO2,0,1,-1,-18,-7,0
Cc1ccc(S(=O)(=O)N(C)C[C@@H]2Oc3ccc(NC(=O)Nc4ccccc4)cc3CC(=O)N([C@@H](C)CO)C[C@@H]2C)cc1,3,5,22,8,0,0
CN1c2ccc(C#Cc3cccnc3)cc2[C@@H]2[C@@H](CCN2S(=O)(=O)c2ccccc2F)[C@@H]1CO,-3,0,-12,1,120*,0
CCCCCCOC(=O)C[N+](C)(C)CCOC1CC2CCC1(C)C2(C)C (stereo not given),nt,nt,-5,nt,nt,nt
COCC(=O)N1CCC2(CC1)CN(C(=O)Nc1ccccc1F)[C@H](CO)c1c2c2ccc(OC)cc2n1C,-2,0,nt,-3,?,0
O=C(CSc1nc2ccccc2c(=O)[nH]1)c1ccc(O)c(O)c1,70*,4,3,-11,-2,nt
COc1ccc(N2CCN(CCCNC(=O)c3cc4sccc4n3C)CC2)cc1,-8,28*,5,-18,5,nt
O=C1OC(Nc2cc(Br)cc3cccnc23)c2ccccc21 (stereo not given),40*,-7,0,2,19,0
C[C@H](CO)N1C[C@H](C)[C@H](CN(C)Cc2ccncc2)Oc2ccc(NC(=O)Cn3cnnn3)cc2CC1=O,1,-18,17,-12,-3,0
CN(C)CCCCCCNC(=O)[C@@H]1C[C@@H]2C(=O)N3CCC[C@H]3C(=O)N2[C@@H]1c1ccc(O)cc1,-5,29*,9,14,?,nt
N#C/C(=C\c1ccc(N2CCCCC2)o1)C(=O)Nc1cccc(Br)c1,nt,nt,nt,nt,nt,94*
C[C@H]1CN([C@@H](C)CO)S(=O)(=O)c2ccc(C#Cc3cccnc3)cc2O[C@H]1CN(C)C(=O)C1CC1,2,0,4,-10,6,0
COc1ccccc1NC(=O)c1ccccc1S(=O)(=O)c1ccc([N+](=O)[O-])cc1,40*,-4,7,6,2,0
COc1cc(/C=C/C=C2/CC/C(=C/C=C/c3ccc(O)c(OC)c3)C2=O)ccc1O,52*,4,nt,-38,-25,0
CC(C)NC(=O)N(C)C[C@@H]1Oc2c(NC(=O)Nc3cccc4ccccc34)cccc2C(=O)N([C@H](C)CO)C[C@H]1C,-2,-2,1,12,101*,1
C[C@@H]1CN([C@H](C)CO)C(=O)c2cc(NC(=O)Cc3ccccc3)ccc2O[C@H]1CN(C)C(=O)NC1CCCCC1,0,-3,-3,9,7,0
COc1cccc(CN2C[C@@H]3N[C@H](C2)C3c2ccc(-c3cccc(C#N)c3)cc2)c1 (stereo not given in full),1,19,nt,55*,8,0
CCCC(=O)Nc1ccc2c(c1)C(=O)N(C)C[C@@H](OC)[C@@H](C)CN(Cc1ccncc1)[C@H](C)CO2,nt,nt,nt,nt,nt,1
Cc1ccc(S(=O)(=O)NCC[C@@H]2CC[C@H](NC(=O)Nc3cccc(F)c3)[C@@H](CO)O2)cc1,-1,1,7,-5,73*,2
Cc1ccc(S(=O)(=O)N2C[C@@H]3N[C@H](C2)C3c2ccc(-c3ccc(C(=O)N(C)C)cc3)cc2)cc1 (stereo not given in full),nt,nt,nt,nt,nt,0
C[C@@H]1CC(=O)NCC/C=C\C[C@@H](c2cccc(Cl)c2)NC1=O,nt,nt,nt,nt,nt,0
COC(=O)c1ccc(COc2cc([N+](=O)[O-])cc3cccnc23)o1,38*,-4,nt,-9,-6,0
Cc1noc(C)c1S(=O)(=O)Nc1ccc2c(c1)C(=O)N([C@@H](C)CO)C[C@@H](C)[C@H](CN(C)C(=O)Nc1cccc3ccccc13)OCCCC[C@@H](C)O2,3,-6,-1,-10,-36,0
SMILES,CASP6 VEID inh,MLL AF4-AF9 inh,RAD54 inh,RAD52 anneal inh,S100A4 inh HTS,Xi reactivation
COc1ccccc1N1CCN(/N=C/C=C/c2ccccc2[N+](=O)[O-])CC1,1,48*,-2,-4,2,0
O=C(COC(=O)c1ccc([N+](=O)[O-])o1)Nc1ccc2c(c1)OCO2,4,3,4,-14,-4,0
CCOC(=O)SC1=N/C(=C\c2ccc(N(C)C)cc2)C(=O)S1,7,5,nt,-36,-8,nt
Cc1ccc(Sc2ccc(CN3CCCCC3)cc2[N+](=O)[O-])cc1,-1,29*,nt,-4,-4,1
CCCN(C)C[C@H]1Oc2cc(-c3ccncc3)ccc2S(=O)(=O)N([C@@H](C)CO)C[C@H]1C,0,-1,-1,0,-4,0
Cc1ccccc1S(=O)(=O)N(C)C[C@@H]1OCc2cnnn2CCCC(=O)N([C@@H](C)CO)C[C@H]1C,-2,-5,-7,-11,112*!,0
O=C(Nc1ccccc1)N[C@@H]1CC[C@@H](CCn2cc(-c3ccccc3F)nn2)O[C@H]1CO,-1,-2,nt,-1,0,0
COc1cc(/C=C2/CC/C(=C/c3ccc(O)c(OC)c3)C2=O)ccc1O,-1,nt,nt,-24,0,0
COc1ccc(CN(C)C[C@H]2OCCCC[C@@H](C)Oc3ccc(NC(=O)Nc4ccc(C(F)(F)F)cc4)cc3C(=O)N([C@@H](C)CO)C[C@@H]2C)cc1,-3,15,-12,50*,-15,0
C[C@H]1C(C(=O)N(C)C2CCCCC2)=Cc2c(n(-c3ccc(F)cc3)c(=O)n2CCCOc2ccccc2)C=C1c1ccccc1,0,84*,nt,1,22,0
O=S(=O)(c1ccc(NC(=S)N/N=C/c2ccc(O)c(O)c2)cc1)N1CCOCC1,40*,12,3,-12,12,0
CC(C)NC(=O)Nc1cccc2c1O[C@H](CN(C)C(=O)OC(C)(C)C)[C@@H](C)CN(C)C2=O,nt,nt,nt,nt,nt,0
